Measured values as given in ChEMBL document CHEMBL4130438, “6,7-Seco-ent-Kauranoids Derived from Oridonin as Potential Anticancer Agents” (J Nat Prod, 2017).
pIC50: −log10 of the molar value. Active and inactive are the calls of the source. The calls are words filed in the database; no cut-off is given here.

Experiments:
MCF7 [1] = assay: Cell cycle arrest in human MCF7 cells assessed as accumulation at G1 phase at 1 uM after 48 hrs by propidium iodide staining based flow cytometry (reference value: 70.27%); format: functional
MCF7 [2] = assay: Cell cycle arrest in human MCF7 cells assessed as accumulation at S phase at 0.25 uM after 48 hrs by propidium iodide staining based flow cytometry (reference value: 17.01%); format: functional
MCF7 [3] = assay: Cell cycle arrest in human MCF7 cells assessed as accumulation at S phase at 1 uM after 48 hrs by propidium iodide staining based flow cytometry (reference value: 17.01%); format: functional
MCF7 [4] = assay: Cell cycle arrest in human MCF7 cells assessed as accumulation at G2/M phase at 0.25 uM after 48 hrs by propidium iodide staining based flow cytometry (reference value: 12.72%); format: functional
Mus musculus = assay: Toxicity in ICR mouse xenografted with […] cells assessed as effect on body weight loss at 10 to 20 mg/kg, iv qd administered for 14 consecutive days; format: organism-based; conditions: in vivo
Procedure, shortened: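 Male ICR mice, five weeks old, implanted s.c. in the right flank with 1 × 10^6 H22 cells. After 7 days, randomised into groups of eight. Given i.v. once daily for 14 days, 10 or 20 mg/kg in 10% DMF/2% poloxamer/88% saline; negative controls received 0.9% saline i.v., positive control 20 mg/kg oridonin. Body weight and tumour volume (L × W²/2) recorded every 2 days. Tumours excised and weighed at sacrifice; inhibition (%) = (1 − treated/control mean tumour weight) × 100.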

KB 3-1 = assay: Antiproliferative activity against human KB-3-1 cells after 48 hrs by MTT assay; format: functional, cell-based
MCF7 [5] = assay: Cell cycle arrest in human MCF7 cells assessed as accumulation at G1 phase at 0.25 uM after 48 hrs by propidium iodide staining based flow cytometry (reference value: 70.27%); format: functional
MCF7 [6] = assay: Induction of apoptosis in human MCF7 cells assessed as decrease in Bcl2 expression level after 48 hrs by Western blot analysis; format: functional, cell-based
Procedure, shortened: (§1)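 MCF-7 cells treated 48 h with 0, 0.5, 1.0, 2.0 or 4.0 μM, then lysed on ice. 20 μg protein per lane run on 8–12% SDS-PAGE and transferred to PVDF. Probed overnight at 4 °C for caspase-3, pro-caspase-3, Bax, Bcl-2, p-ERK and p53, with fluorescent secondary antibodies. Densities normalised to β-actin; three independent experiments.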

MCF7 [7] = assay: Cell cycle arrest in human MCF7 cells assessed as accumulation at G2/M phase at 1 uM after 48 hrs by propidium iodide staining based flow cytometry (reference value: 12.72%); format: functional
MCF7 [8] = assay: Induction of apoptosis in human MCF7 cells assessed as late apoptotic cells at 0.50 uM after 24 hrs by Annexin-V FITC/propidium iodide staining based flow cytometry (reference value: 0.290%); format: functional
K562 = assay: Antiproliferative activity against human K562 cells after 72 hrs by MTT assay; format: functional, cell-based; conditions: K562, 72 h
Procedure, shortened: (§2)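 Cells pre-incubated 24 h at 37 °C, 5% CO2 in 96-well plates, then exposed to a range of compound concentrations (DMSO ≤0.25%) for 72 h. Viable cells read by MTT colour at 570 nm. Performed in quadruplicate, repeated three times. IC50 reported as means ± SD, n = 3.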

MGC-803 = assay: Antiproliferative activity against human MGC803 cells after 72 hrs by MTT assay; format: functional, cell-based; conditions: MGC-803, 72 h; procedure, shortened: as §2
MCF7 [9] = assay: Cell cycle arrest in human MCF7 cells assessed as accumulation at G2/M phase after 48 hrs by propidium iodide staining based flow cytometry; format: functional
MCF7 [10] = assay: Induction of apoptosis in human MCF7 cells assessed as late apoptotic cells at 0.25 uM after 24 hrs by Annexin-V FITC/propidium iodide staining based flow cytometry (reference value: 0.290%); format: functional
MCF7 [11] = assay: Induction of apoptosis in human MCF7 cells assessed as viable cells at 2 uM after 24 hrs by Annexin-V FITC/propidium iodide staining based flow cytometry (reference value: 97.5%); format: functional; conditions: MCF7, 24 h, read-out: Activity
MCF7 [12] = assay: Induction of apoptosis in human MCF7 cells assessed as viable cells at 1 uM after 24 hrs by Annexin-V FITC/propidium iodide staining based flow cytometry (reference value: 97.5%); format: functional; conditions: MCF7, 24 h, read-out: Activity
MCF7 [13] = assay: Induction of apoptosis in human MCF7 cells assessed as necrotic cells at 2 uM after 24 hrs by Annexin-V FITC/propidium iodide staining based flow cytometry (reference value: 0.610%); format: functional
MCF7 [14] = assay: Induction of apoptosis in human MCF7 cells assessed as decrease in p53 expression level after 48 hrs by Western blot analysis; format: functional, cell-based; procedure, shortened: as §1
MCF7 [15] = assay: Induction of apoptosis in human MCF7 cells assessed as increase in Bax expression level after 48 hrs by Western blot analysis; format: functional, cell-based
MCF7 [16] = assay: Cell cycle arrest in human MCF7 cells assessed as accumulation at G1 phase at 2 uM after 48 hrs by propidium iodide staining based flow cytometry (reference value: 70.27%); format: functional
MCF7 [17] = assay: Induction of apoptosis in human MCF7 cells assessed as viable cells at 0.25 uM after 24 hrs by Annexin-V FITC/propidium iodide staining based flow cytometry (reference value: 97.5%); format: functional; conditions: MCF7, 24 h, read-out: Activity
MCF7 [18] = assay: Cell cycle arrest in human MCF7 cells assessed as accumulation at G2/M phase at 2 uM after 48 hrs by propidium iodide staining based flow cytometry (reference value: 12.72%); format: functional
Bel-7402 = assay: Antiproliferative activity against human Bel7402 cells after 72 hrs by MTT assay; format: functional, cell-based; conditions: Bel-7402, 72 h; procedure, shortened: as §2
MCF7 [19] = assay: Induction of apoptosis in human MCF7 cells assessed as necrotic cells at 0.50 uM after 24 hrs by Annexin-V FITC/propidium iodide staining based flow cytometry (reference value: 0.610%); format: functional
MCF7 [20] = assay: Induction of apoptosis in human MCF7 cells assessed as late apoptotic cells at 1 uM after 24 hrs by Annexin-V FITC/propidium iodide staining based flow cytometry (reference value: 0.290%); format: functional
MCF7 [21] = assay: Induction of apoptosis in human MCF7 cells assessed as decrease in mitochondrial membrane potential measured after 36 hrs by JC-1 staining based fluorescence microscopy; format: functional, cell-based
Procedure, shortened: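 MCF-7 cells treated 36 h across a range of concentrations, then loaded with 10 μg/mL JC-1 for 30 min at 37 °C and washed in PBS. Monomer fluorescence read at ex 490/em 535 nm and aggregate fluorescence at ex 525/em 600 nm, by plate reader or fluorescence microscopy. Run in triplicate.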

MCF7 [22] = assay: Cytotoxicity against human MCF7 cells assessed as decrease in cell viability after 24 hrs by LDH release assay; format: functional, cell-based
Procedure, shortened: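 MCF-7 and Bel-7402 cells seeded at ~5 × 10^3 per well for 24 h, then exposed to compounds. LDH released into the medium measured with CytoTox-ONE reagent (10 min, ambient temperature) followed by stop solution. Fluorescence read at ex 560/em 590 nm.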

MCF7 [23] = assay: Cell cycle arrest in human MCF7 cells assessed as accumulation at G2/M phase at 0.50 uM after 48 hrs by propidium iodide staining based flow cytometry (reference value: 12.72%); format: functional
MCF7 [24] = assay: Cell cycle arrest in human MCF7 cells assessed as accumulation at S phase at 2 uM after 48 hrs by propidium iodide staining based flow cytometry (reference value: 17.01%); format: functional

- pIC50 (K562): 6.16
- pIC50 (MGC-803): 5.66
- pIC50 (Bel-7402): 5.74
Structure (SMILES): C=C1C(=O)[C@@]23C(=O)OC[C@]4(C=CCC(C)(C)[C@H]4C=O)[C@@H]2CC[C@@H]1[C@H]3OC(=O)c1ccc(F)cc1
- Activity (MCF7 [1]): 63.35%
- Activity (MCF7 [2]): 18.3%
- Activity (MCF7 [3]): 15.43%
- Activity (MCF7 [4]): 14.06%
- Activity (Mus musculus): Non-Toxic
- Activity (KB 3-1): Active
- Activity (MCF7 [5]): 67.64%
- Activity (MCF7 [6]): Dose-dependent effect
- Activity (MCF7 [7]): 21.23%
- Activity (MCF7 [8]): 7.68%
- Activity (MCF7 [9]): Dose-dependent effect
- Activity (MCF7 [10]): 5.51%
- viability at 2 µM (MCF7 [11]): 58.6%
- viability at 1 µM (MCF7 [12]): 72%
- Activity (MCF7 [13]): 2.74%
- Activity (MCF7 [14]): Dose-dependent effect
- Activity (MCF7 [15]): Dose-dependent effect
- Activity (MCF7 [16]): 57.49%
- viability at 0.25 µM (MCF7 [17]): 87.2%
- Activity (MCF7 [18]): 24.8%
- Activity (MCF7 [19]): 0.901%
- Activity (MCF7 [20]): 15.9%
- Activity (MCF7 [21]): Dose-dependent effect
- Activity (MCF7 [22]): inactive
- Activity (MCF7 [23]): 19.47%
- Activity (MCF7 [24]): 17.71%
